The source made the active and inactive calls. The rule behind the calls is not given here.
Key:
HT-29 [1] = assay: Ratio of aspirin IC50 to compound IC50 for human HT-29 cells expressing COX1 and COX2 after 24 hrs by MTT assay; format: functional
In short: (§1)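 Human cancer cell lines were exposed to compound and cell viability was read at 24 h. IC50 values were calculated from the viability data. Mean ± SEM of at least four experiments, each run in triplicate.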

HCT-15 = assay: Cytotoxicity against COX deficient human HCT15 cells after 24 hrs by MTT assay; format: functional, cell-based; conditions: HCT-15, 24 h; in short: as §1
MCF7 = assay: Cytotoxicity against human MCF7 cells expressing ER after 24 hrs by MTT assay; format: functional, cell-based; conditions: MCF7, 24 h; in short: as §1
SK-BR-3 = assay: Cytotoxicity against ER deficient human SKBR3 cells after 24 hrs by MTT assay; format: functional, cell-based; conditions: SK-BR-3, 24 h; in short: as §1
A549 = assay: Cytotoxicity against human A549 cells after 24 hrs by MTT assay; format: functional, cell-based; conditions: A549, 24 h; in short: as §1
SW480 = assay: Cytotoxicity against human SW480 cells expressing COX1 after 24 hrs by MTT assay; format: functional, cell-based; conditions: SW480, 24 h; in short: as §1
HT-29 [2] = assay: Cytotoxicity against human HT-29 cells expressing COX1 and COX2 after 24 hrs by MTT assay; format: functional, cell-based; conditions: HT-29, 24 h; in short: as §1
LNCaP = assay: Cytotoxicity against human LNCAP cells after 24 hrs by MTT assay; format: functional, cell-based; in short: as §1
Jurkat = assay: Cytotoxicity against human Jurkat cells expressing COX1 and COX2 after 24 hrs by MTT assay; format: functional, cell-based; in short: as §1
BXPC-3 = assay: Cytotoxicity against human BxPC3 cells expressing COX1 and COX2 after 24 hrs by MTT assay; format: functional, cell-based; conditions: BXPC-3, 24 h; in short: as §1
MIA PaCa-2 = assay: Cytotoxicity against COX deficient human MIAPaCa2 cells after 24 hrs by MTT assay; format: functional, cell-based; conditions: MIA PaCa-2, 24 h; in short: as §1
MDA-MB-231 = assay: Cytotoxicity against ER deficient human MDA-MB-231 cells after 24 hrs by MTT assay; format: functional, cell-based; conditions: MDA-MB-231, 24 h; in short: as §1
Rattus norvegicus [3] = assay: In vivo drug metabolism in carrageenan treated rat assessed as increase of H2S release in plasma by […]; format: ADME, organism-based
In short: (§2)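 Blood was collected at the end of the carrageenan paw edema study from rats given vehicle, the reference or the test compound (0.21 or 0.52 mmol/kg). Plasma NOx and H2S were quantified. Mean ± SEM, four rats per group.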

Rattus norvegicus [4] = assay: Antiinflammatory activity in rat assessed as reduction of carrageenan-induced PGE2 level in paw exudates at 0.21 mmol/kg by […] (reference value: 82 +/- 2 pg/mg); format: functional
Rattus norvegicus [5] = assay: Antiinflammatory activity in rat assessed as reduction of carrageenan-induced TNFalpha level in plasma at 0.21 mmol/kg by ELISA; format: functional
HT-29 [6] = assay: Cytotoxicity against human HT-29 cells expressing COX1 and COX2 assessed as lactate dehydrogenase release after 2 to 24 hrs; format: functional, cell-based
In short: (§3)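 HT-29 colon cancer cells were treated with several concentrations for 2, 4, 6, 8 or 24 h. Cytotoxicity was read as LDH release (%) relative to untreated controls.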

Rattus norvegicus [7] = assay: Antiinflammatory activity in rat assessed as reduction of carrageenan-induced TNFalpha level in plasma at 0.52 mmol/kg by ELISA; format: functional
Rattus norvegicus [8] = species on record: Rattus norvegicus; assay: Antiinflammatory activity in rat assessed as reduction of carrageenan-induced paw volume measured after 6 hrs; format: functional, organism-based
Rattus norvegicus [9] = species on record: Rattus norvegicus; assay: Antiinflammatory activity in rat assessed as reduction of carrageenan-induced COX2 expression in paw exudates by Western blot analysis; format: functional, organism-based
Rattus norvegicus [10] = assay: Antiinflammatory activity in rat assessed as reduction of carrageenan-induced PGE2 level in paw exudates at 0.52 mmol/kg by […] (reference value: 82 +/- 2 pg/mg); format: functional
Rattus norvegicus [11] = assay: Antiinflammatory activity in rat assessed as reduction of carrageenan-induced paw volume at 0.52 mmol/kg after 2 to 6 hrs; format: functional
HT-29 [12] = assay: Cytotoxicity against human HT-29 cells expressing COX1 and COX2 assessed as lactate dehydrogenase release at IC50 after 2 to 8 hrs; format: functional; in short: as §3
Rattus norvegicus [13] = assay: Antiinflammatory activity in rat assessed as reduction of carrageenan-induced paw volume at 0.21 mmol/kg after 1 hr; format: functional
Rattus norvegicus [14] = assay: Antiinflammatory activity in rat assessed as reduction of carrageenan-induced paw volume at 0.52 mmol/kg after 1 to 2 hrs; format: functional
HT-29 [15] = assay: Cytotoxicity against human HT-29 cells expressing COX1 and COX2 assessed as lactate dehydrogenase release at 4 times IC50 after 24 hrs; format: functional; in short: as §3
Rattus norvegicus [16] = assay: In vivo drug metabolism in carrageenan treated rat assessed as increase of nitric oxide release in plasma by Griess reaction; format: ADME, organism-based; in short: as §2
HT-29 [17] = assay: Cytotoxicity against human HT-29 cells expressing COX1 and COX2 assessed as lactate dehydrogenase release at IC50 to 4 times IC50; format: functional, cell-based; conditions: TDE = time-dependent effect; in short: as §3
Rattus norvegicus [18] = assay: Antiinflammatory activity in rat assessed as reduction of carrageenan-induced paw volume at 0.21 mmol/kg after 3 hrs; format: functional
HT-29 [19] = assay: Cytotoxicity against human HT-29 cells expressing COX1 and COX2 assessed as lactate dehydrogenase release at 4 times IC50 after 2 to 8 hrs; format: functional; in short: as §3
Rattus norvegicus [20] = assay: Antiinflammatory activity in rat assessed as reduction of carrageenan-induced paw volume at 0.21 mmol/kg after 6 hrs; format: functional
Rattus norvegicus [21] = assay: Antiinflammatory activity in rat assessed as reduction of carrageenan-induced COX1 expression in paw exudates at 0.21 to 0.52 mmol/kg by Western blot analysis; format: functional, organism-based
Rattus norvegicus [22] = assay: Antiinflammatory activity in rat assessed as increase of carrageenan-induced TNFalpha level in plasma at 0.56 mmol/kg by ELISA; format: functional
Rattus norvegicus [23] = assay: Antiinflammatory activity in rat assessed as reduction of carrageenan-induced paw volume at 0.56 mmol/kg after 6 hrs; format: functional
Rattus norvegicus [24] = assay: Antiinflammatory activity in rat assessed as reduction of carrageenan-induced paw volume at 0.56 mmol/kg after 1 to 3 hrs; format: functional
Rattus norvegicus [25] = assay: Antiinflammatory activity in rat assessed as reduction of carrageenan-induced paw volume at 0.56 mmol/kg after 1 hr; format: functional

| Structure (SMILES) | Ratio IC50 (HT-29 [1]) | IC50 (HCT-15) [µM] | IC50 (MCF7) [µM] | IC50 (SK-BR-3) [µM] | IC50 (A549) [µM] | IC50 (SW480) [µM] | IC50 (HT-29 [2]) [µM] | IC50 (LNCaP) [µM] | IC50 (Jurkat) [µM] | IC50 (BXPC-3) [µM] | IC50 (MIA PaCa-2) [µM] | IC50 (MDA-MB-231) [µM] | Activity (Rattus norvegicus [4]) [pg/mg] | other results |
| --- | --- | --- | --- | --- | --- | --- | --- | --- | --- | --- | --- | --- | --- | --- |
| O=C(CCCC[C@@H]1CCSS1)Oc1ccccc1C(=O)OCCCCO[N+](=O)[O-] | >16000 | 0.52 | 0.28 | 0.55 | 0.3 | 0.6 | 0.3 | 0.5 | 0.24 | 0.7 | 0.8 | 0.8 | – | – |
| O=C(CCCO[N+](=O)[O-])Oc1ccccc1C(=O)Oc1ccc(-c2cc(=S)ss2)cc1 | 100000 | 0.05 | 0.28 | 0.075 | 0.05 | 0.06 | 0.048 | 0.088 | 0.1 | 0.057 | 0.047 | 0.1 | 42 | Drug metabolism (Rattus norvegicus [3]): Dose-dependent effect; Activity (Rattus norvegicus [5]): 55 pg/mL; Activity (HT-29 [6]): Dose-dependent effect; Activity (Rattus norvegicus [7]): 40 pg/mL; Activity (Rattus norvegicus [8]): Dose-dependent effect; inhibition (Rattus norvegicus [9]): Dose-dependent effect; Activity (Rattus norvegicus [10]): 21 pg/mg; Activity (Rattus norvegicus [11]): 0.35 mL; Activity (HT-29 [12]): 0.5%; Activity (Rattus norvegicus [13]): 0.5 mL; Activity (Rattus norvegicus [14]): 0.45 mL; Activity (HT-29 [15]): <10%; Drug metabolism (Rattus norvegicus [16]): Dose-dependent effect; Activity (HT-29 [17]): tde; Activity (Rattus norvegicus [18]): 0.6 mL; Activity (HT-29 [19]): 1%; Activity (Rattus norvegicus [20]): 0.4 mL; inhibition (Rattus norvegicus [21]): Active |
| NC(=S)c1ccc(OC(=O)c2ccccc2OC(=O)CCCO[N+](=O)[O-])cc1 | >600 | 5.9 | 5.7 | 6.5 | 6.5 | 5.3 | 7.5 | 4.3 | 7 | 5.5 | 4.8 | 6 | – | – |
| O=C(CCC(=O)Oc1ccccc1C(=O)Oc1ccc(-c2cc(=S)ss2)cc1)OCCCCO[N+](=O)[O-] | >60000 | 0.09 | 0.07 | 0.088 | 0.12 | 0.097 | 0.08 | 0.1 | 0.09 | 0.1 | 0.102 | 0.085 | – | – |
| CC(=O)Oc1ccccc1C(=O)O [ASPIRIN] | – | > 5000 | > 5000 | > 5000 | > 5000 | > 5000 | – | > 5000 | > 5000 | > 5000 | > 5000 | > 5000 | 12 | Activity (Rattus norvegicus [22]): 200 pg/mL; Activity (Rattus norvegicus [23]): 0.35 mL; Activity (Rattus norvegicus [24]): 0.35 mL; Activity (Rattus norvegicus [25]): 0.4 mL |

From ChEMBL document CHEMBL2046423, “NOSH-Aspirin: A Novel Nitric Oxide-Hydrogen Sulfide-Releasing Hybrid: A New Class of Anti-inflammatory Pharmaceuticals” (ACS Med Chem Lett, 2012)
